Results from ChEMBL document CHEMBL2311453, “Tetrahydropyrroloquinolinone type dual inhibitors of aromatase/aldosterone synthase as a novel strategy for breast cancer patients with elevated cardiovascular risks” (J Med Chem, 2013).

How the values were obtained:
CYP17 = target: T1, CYP17 (Homo sapiens, UniProt P05093); assay: Inhibition of human CYP17 expressed in Escherichia coli using progesterone as substrate at 2 uM; conditions: probe progesterone
T1 sequence (P05093 whole entry): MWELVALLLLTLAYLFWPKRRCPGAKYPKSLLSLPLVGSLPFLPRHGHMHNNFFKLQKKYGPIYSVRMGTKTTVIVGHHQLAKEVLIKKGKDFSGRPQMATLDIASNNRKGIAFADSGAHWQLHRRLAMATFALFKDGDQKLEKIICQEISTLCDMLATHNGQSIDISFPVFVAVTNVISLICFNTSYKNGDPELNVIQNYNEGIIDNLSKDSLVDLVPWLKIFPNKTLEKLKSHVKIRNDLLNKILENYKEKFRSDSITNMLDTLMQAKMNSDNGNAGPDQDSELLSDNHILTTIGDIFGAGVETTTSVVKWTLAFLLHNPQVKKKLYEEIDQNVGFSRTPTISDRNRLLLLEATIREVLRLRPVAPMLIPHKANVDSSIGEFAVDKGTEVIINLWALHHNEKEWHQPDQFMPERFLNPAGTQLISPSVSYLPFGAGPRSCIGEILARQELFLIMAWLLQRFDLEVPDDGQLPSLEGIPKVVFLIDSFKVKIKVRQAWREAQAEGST
In short: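 Enzyme source was the 90000g sediment of E. coli coexpressing human CYP17 and cytochrome P450 reductase. Progesterone substrate at 25 μM, NADPH cofactor, inhibitor at 2 μM. Percent inhibition is the mean of at least two experiments (SD under 10%).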

CYP11B2 = target: T2, CYP11B2 (Homo sapiens, UniProt P19099); assay: Inhibition of human CYP11B2 expressed in hamster V79MZh cells using [1,2-3H]-11-deoxy-corticosterone as substrate; assay type: cell-based; conditions: human, hamster V79MZh cells expressing human CYP11B2, probe [1,2-3H]-11-deoxy-corticosterone
T2 sequence (P19099 whole entry): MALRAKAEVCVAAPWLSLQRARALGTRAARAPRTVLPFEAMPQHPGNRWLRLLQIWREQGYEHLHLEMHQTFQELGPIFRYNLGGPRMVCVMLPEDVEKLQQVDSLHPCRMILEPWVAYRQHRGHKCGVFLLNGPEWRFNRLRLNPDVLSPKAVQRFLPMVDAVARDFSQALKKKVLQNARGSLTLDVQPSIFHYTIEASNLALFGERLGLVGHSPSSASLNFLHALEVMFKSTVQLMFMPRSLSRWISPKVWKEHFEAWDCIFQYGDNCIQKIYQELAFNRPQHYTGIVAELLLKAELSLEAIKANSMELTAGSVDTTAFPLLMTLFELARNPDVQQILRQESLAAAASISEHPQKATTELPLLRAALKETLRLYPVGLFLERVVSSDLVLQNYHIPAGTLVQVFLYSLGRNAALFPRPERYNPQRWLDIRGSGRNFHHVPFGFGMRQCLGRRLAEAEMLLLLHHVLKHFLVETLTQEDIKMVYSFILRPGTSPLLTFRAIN
In short: (§1)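 V79MZh hamster fibroblasts stably expressing human CYP11B1 or CYP11B2, incubated with [1,2-³H]-11-deoxycorticosterone (100 nM) and inhibitor at varying concentrations. IC50 taken as mean of at least three experiments (relative SD under 25%).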

V79MZh = assay: Selectivity factor, ratio of IC50 for human CYP11B1 to IC50 for human CYP11B2 expressed in hamster V79MZh cells; assay type: cell-based
In short: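 SF calculated as IC50(CYP11B1)/IC50(CYP11B2). Both IC50s come from V79MZh hamster fibroblasts expressing the human enzyme, with [1,2-³H]-11-deoxycorticosterone at 100 nM as substrate.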

CYP11B1 = target: T3, CYP11B1 (Homo sapiens, UniProt P15538); assay: Inhibition of human CYP11B1 expressed in hamster V79MZh cells using [1,2-3H]-11-deoxy-corticosterone as substrate; assay type: cell-based; conditions: human, hamster V79MZh cells expressing human CYP11B1, probe [1,2-3H]-11-deoxy-corticosterone; in short: as §1
T3 sequence (P15538 whole entry): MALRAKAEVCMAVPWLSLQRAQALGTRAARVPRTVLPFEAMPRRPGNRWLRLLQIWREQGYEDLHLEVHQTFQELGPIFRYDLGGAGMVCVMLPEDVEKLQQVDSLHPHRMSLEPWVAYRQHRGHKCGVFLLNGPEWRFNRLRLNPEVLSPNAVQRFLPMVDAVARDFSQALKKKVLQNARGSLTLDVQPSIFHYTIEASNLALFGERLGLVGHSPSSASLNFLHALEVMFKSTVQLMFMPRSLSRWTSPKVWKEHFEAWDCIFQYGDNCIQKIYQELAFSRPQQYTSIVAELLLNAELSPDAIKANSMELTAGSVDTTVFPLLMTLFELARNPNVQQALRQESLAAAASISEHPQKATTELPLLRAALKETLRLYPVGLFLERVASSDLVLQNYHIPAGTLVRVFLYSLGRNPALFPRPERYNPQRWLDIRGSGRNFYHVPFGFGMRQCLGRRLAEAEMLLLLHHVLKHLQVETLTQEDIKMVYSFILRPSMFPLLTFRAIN

What does the source list for `O=C1CCc2cc(C(C3CC3)n3ccnc3)cc3c2N1CC3` (centres undefined)?
inhibition at 2 µM (CYP17): 41%; IC50 (CYP11B2): 24 nM; Ratio IC50 (V79MZh): 0.1; IC50 (CYP11B1): 2.2 nM
